The values that follow come from publication PMC6368478 (ACS infectious diseases, 2018).

Each structure is given as a SMILES string. Bounds are passed on as bounds.

Assay [1] concerns the target T1, Sts-1HP (Homo sapiens, UniProt Q8TF42). Kind of assay: OMFP fluorescence phosphatase assay, 1,536-well HTS. The format is biochemical. As to conditions: for Averaged Max. Response (%): LOPAC pilot screen, 5.8 μM nominal concentration, triplicate, OMFP substrate.
The conditions of assay [2]: read-out: Counterscreen IC50; compound added after NaOH stop, 10-point titration. A digest of the protocol: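 Same reagents and protocol as the primary OMFP screen: Sts-1HP at 750 ng/mL final in 30 mM Tris HCl, 75 mM NaCl, 1 mM EDTA, 1 mM DTT; OMFP 50 μM final; 20 min at room temperature in the dark; stopped with NaOH (100 mM final). Test compound is added after the NaOH stop. Fluorescence read; 10-point 3-fold titration in triplicate. IC50 comes from a four-parameter sigmoidal fit with adjustable baseline.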
A general note: Counterscreens check selectivity or assay interference.

The target of assay [3] is T1, Sts-1HP. Nature of the assay: pNPP absorbance phosphatase assay, inhibition analysis. The format is biochemical. The note with it: for Ki Ratio: Ki of construct / Ki of wild-type Sts-1HP, wild-type; for Mode of inhibition: double reciprocal plots, several inhibitor concentrations.
The target of assay [4] is T2, PTP-1B (Homo sapiens, UniProt P18031).
T2 sequence (P18031 1-435): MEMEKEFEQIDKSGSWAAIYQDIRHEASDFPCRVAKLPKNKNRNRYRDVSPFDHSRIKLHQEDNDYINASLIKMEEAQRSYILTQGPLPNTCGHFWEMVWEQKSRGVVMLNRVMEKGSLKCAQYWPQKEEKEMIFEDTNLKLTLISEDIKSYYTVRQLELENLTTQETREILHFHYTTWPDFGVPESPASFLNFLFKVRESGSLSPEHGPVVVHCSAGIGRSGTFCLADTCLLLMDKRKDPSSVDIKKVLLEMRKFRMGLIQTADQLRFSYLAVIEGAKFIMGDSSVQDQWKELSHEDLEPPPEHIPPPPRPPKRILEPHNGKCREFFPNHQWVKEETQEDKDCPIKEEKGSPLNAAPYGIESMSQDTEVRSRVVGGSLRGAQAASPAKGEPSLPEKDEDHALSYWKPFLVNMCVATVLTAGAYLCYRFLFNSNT
Nature of the assay: pNPP inhibition analysis, selectivity. The format is biochemical. As to conditions: for Selectivity: more active against Sts-1 than PTP1B: from Ki values, Table 4.

Assay [5] addresses Sts-1HP Y596L (Homo sapiens, UniProt Q8TF42, Y607L). Nature of the assay: pNPP inhibition analysis of Sts-1HP mutant. Format: biochemical. A digest of the protocol:
(§1)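 Mutant Sts-1HP is expressed in E. coli BL21(DE3) and purified. Assay uses 20 mM Tris (pH 7.5), 150 mM NaCl, 5 mM MgCl2 and 1 mM βME with varying pNPP, following pNP release at 405 nm. Initial rates (<10% completion) are measured at several fixed inhibitor concentrations, with controls for compound optical interference, in triplicate. Ki is derived from Km in the presence of inhibitor via a Lineweaver-Burk competitive fit.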

Assay [6] addresses Sts-1HP Y596F (Homo sapiens, UniProt Q8TF42, Y607F). Kind of assay: pNPP inhibition analysis of Sts-1HP mutant. The format is biochemical. A digest of the protocol:
as §1

In assay [7] the target is Sts-1HP W494H (Homo sapiens, UniProt Q8TF42, W505H). Kind of assay: pNPP inhibition analysis of Sts-1HP mutant. Format: biochemical. Put shortly:
as §1

The target in assay [8] is Sts-1HP W494F (Homo sapiens, UniProt Q8TF42, W505F). Nature of the assay: pNPP inhibition analysis of Sts-1HP mutant. Format: biochemical. Put shortly: as §1
The target in assay [9] is Sts-1HP W494L (Homo sapiens, UniProt Q8TF42, W505L). Kind of assay: pNPP inhibition analysis of Sts-1HP mutant. Format: biochemical. Put shortly: as §1
The target of assay [10] is SHP1 (Homo sapiens, UniProt P29350). Kind of assay: pNPP inhibition analysis, selectivity. Format: biochemical. The note with it: for Selectivity: more active against Sts-1 than SHP1: from Ki values, Table 4.
The target of assay [11] is Sts-1. The note with it: cited from earlier work.

Broadly, the IC50 is the concentration needed to halve the response being measured. In general, Ki refers to the equilibrium dissociation constant of an inhibitor or competing ligand from its target.

T1 sequence (Q8TF42 384-647 limits assumed): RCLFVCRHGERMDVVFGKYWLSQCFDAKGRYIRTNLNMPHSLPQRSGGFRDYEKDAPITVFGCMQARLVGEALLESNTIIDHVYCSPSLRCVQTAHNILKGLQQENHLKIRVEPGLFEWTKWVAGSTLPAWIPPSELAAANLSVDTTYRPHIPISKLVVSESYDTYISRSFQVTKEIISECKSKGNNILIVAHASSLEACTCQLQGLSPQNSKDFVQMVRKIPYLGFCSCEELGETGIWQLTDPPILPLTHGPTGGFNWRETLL
SHP1, sequence (P29350 whole entry): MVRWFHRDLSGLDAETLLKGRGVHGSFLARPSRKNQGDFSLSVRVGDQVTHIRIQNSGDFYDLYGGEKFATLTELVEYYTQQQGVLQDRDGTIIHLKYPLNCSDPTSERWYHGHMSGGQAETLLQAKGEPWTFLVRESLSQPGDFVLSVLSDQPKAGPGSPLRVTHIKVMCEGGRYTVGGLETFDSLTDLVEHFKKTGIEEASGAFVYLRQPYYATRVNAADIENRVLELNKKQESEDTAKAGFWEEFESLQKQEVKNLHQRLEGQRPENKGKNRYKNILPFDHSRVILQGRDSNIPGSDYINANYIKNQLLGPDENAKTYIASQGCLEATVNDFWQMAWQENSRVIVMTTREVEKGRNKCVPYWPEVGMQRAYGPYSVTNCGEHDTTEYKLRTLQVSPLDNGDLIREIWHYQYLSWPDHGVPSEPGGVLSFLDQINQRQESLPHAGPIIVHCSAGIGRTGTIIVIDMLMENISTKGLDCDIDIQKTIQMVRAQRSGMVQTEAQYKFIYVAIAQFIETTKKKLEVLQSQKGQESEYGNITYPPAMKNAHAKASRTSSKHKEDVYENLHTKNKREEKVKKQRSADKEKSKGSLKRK
Sts-1HP W494F, sequence (Q8TF42 384-647 W505F): as the sequence (Q8TF42 384-647 limits assumed) above, with W122F counted along it
Sts-1HP Y596L, sequence (Q8TF42 384-647 Y607L): as the sequence (Q8TF42 384-647 limits assumed) above, with Y224L counted along it
Sts-1HP W494L, sequence (Q8TF42 384-647 W505L): as the sequence (Q8TF42 384-647 limits assumed) above, with W122L counted along it
Sts-1HP W494H, sequence (Q8TF42 384-647 W505H): as the sequence (Q8TF42 384-647 limits assumed) above, with W122H counted along it
Sts-1HP Y596F, sequence (Q8TF42 384-647 Y607F): as the sequence (Q8TF42 384-647 limits assumed) above, with Y224F counted along it

Regarding `NC(Cc1cc(O)c(O)cc1O)C(=O)O` (racemic) [6-Hydroxy-DL-DOPA], in [1], the “Averaged Max. Response (%)” value came out at 64.86%.

As for `O=C(O)C1=CC(=C(c2ccc(O)c(C(=O)O)c2)c2ccc(O)c(C(=O)O)c2)C=CC1=O` [Aurintricarboxylic Acid], the “Averaged Max. Response (%)” value in assay [1] came to 89.95%.

Regarding `COc1cc(-c2ccc(/N=N/c3ccc4c(S(=O)(=O)O)cc(S(=O)(=O)O)c(N)c4c3O)c(OC)c2)ccc1/N=N/c1ccc2c(S(=O)(=O)O)cc(S(=O)(=O)O)c(N)c2c1O` [Chicago Sky Blue], the IC50 in assay [2] was above 14.5 µM; in [1], 1000 nM.

Regarding `Nc1c(/N=N/c2ccc(-c3ccc(/N=N/c4cc(S(=O)(=O)O)c5ccccc5c4N)cc3)cc2)cc(S(=O)(=O)O)c2ccccc12` [Congo Red], the inhibition constant (Ki) in [3] was found to be 0.079 ± 0.02 µM; in assay [4], 1470 ± 340 nM; in [5] it was 0.94 ± 0.05 µM; in assay [6] it was 0.23 ± 0.02 µM; in assay [7], 1.07 ± 0.03 µM; in assay [8] it was 1.42 ± 0.32 µM. Also, the Ki in assay [9] came out at 1.46 ± 0.13 µM; in [10], 3.88 ± 0.59 µM. Further, in assay [3], the “Ki Ratio” value is 1. Further, the Mode of inhibition entry in assay [3] is “competitive inhibition”. For the same compound, the “Selectivity: more active against Sts-1 than PTP1B” value in [4] was “approximately 20 fold”. Moreover, the IC50 in [2] was above 14.5 µM; in [1] it was 920 nM. Moreover, the “Selectivity: more active against Sts-1 than SHP1” value in [10] was around 50 fold.

With `CN(C)[C@@H]1C(O)=C(C(N)=O)C(=O)[C@@]2(O)C(O)=C3C(=O)c4c(O)ccc(Cl)c4[C@@H](O)[C@H]3C[C@@H]12` [Demeclocycline], the figures for the 50% inhibitory concentration (IC50) in [2] and in assay [1] were above 14.5 µM and 4700 nM, respectively.

Consider `CN(N=O)c1cc(O)ccc1O` [Dephostatin], for which, in [1], the “Averaged Max. Response (%)” value is 43.47%.

In the case of `C[C@H]1c2cccc(O)c2C(=O)C2=C(O)[C@]3(O)C(=O)C(C(N)=O)=C(O)[C@@H](N(C)C)[C@@H]3[C@@H](O)[C@@H]21` [Doxycycline], the Ki is 99 ± 19 µM in [3]; 490 ± 50 µM in [5]; 390 ± 40 µM in assay [6]; 1480 ± 90 µM in assay [7]; 1420 ± 110 µM in assay [8]; 730 ± 40 µM in [9]. The “Ki Ratio” value in assay [3] amounted to 1. The Mode of inhibition entry in [3] is on record as “competitive inhibition”. Besides, the “Selectivity: more active against Sts-1 than PTP1B” value in [4] is listed as “more than 200 fold”. In addition, the “Ki Doxycycline” value in assay [4] (pNPP substrate) and in assay [10] (pNPP substrate) was “No Inhibition” in each case. Also, the figures for the IC50 in assay [2] and in assay [1] were above 14.5 µM and 4100 nM, respectively. Further, the “Averaged Max. Response (%)” value in assay [1] amounted to 45.03%. The “Selectivity: more active against Sts-1 than SHP1” value in assay [10] is “more than 200 fold”.

The compound `Cc1cc(-c2ccc(/N=N/c3ccc4c(S(=O)(=O)O)cc(S(=O)(=O)O)c(N)c4c3O)c(C)c2)ccc1/N=N/c1ccc2c(S(=O)(=O)O)cc(S(=O)(=O)O)c(N)c2c1O` [Evans Blue] returned a Ki in [3] of 0.39 ± 0.11 µM. Also, the figures for the IC50 in assay [2] and in assay [1] were 23.6 µM and 3100 nM, respectively.

Regarding `O=c1cc(O)cc(/C=C/c2ccc(O)c(O)c2)o1` [Hispidin], in assay [1], the “Averaged Max. Response (%)” value was 44.44%.

Consider `C[C@](N)(Cc1ccc(O)c(O)c1)C(=O)O` [L-α-methyl DOPA], for which the “Averaged Max. Response (%)” value in assay [1] amounted to 57.45%.

With `C=C1c2c(Cl)ccc(O)c2C(=O)C2=C(O)[C@]3(O)C(=O)C(C(N)=O)=C(O)[C@@H](N(C)C)[C@@H]3[C@@H](O)[C@H]12` [Meclocycline], the 50% inhibitory concentration (IC50) in [2] was above 14.5 µM; in assay [1], 1800 nM.

Turning to `C=C1c2cccc(O)c2C(=O)C2=C(O)[C@]3(O)C(=O)C(C(N)=O)=C(O)[C@@H](N(C)C)[C@@H]3[C@@H](O)[C@H]12` [Methacycline], the affinity in assay [3], expressed as Ki, was 326 ± 35 µM. Besides, the IC50 in assay [2] is above 14.5 µM; in [1], 670 nM.

With `CN(N=O)c1ccc(O)c(O)c1` [Methyl-3,4-Dephostatin], the “Averaged Max. Response (%)” value in [1] came to 46.07%.

For the compound `CN(C)c1ccc(O)c2c1C[C@H]1C[C@H]3[C@H](N(C)C)C(O)=C(C(N)=O)C(=O)[C@@]3(O)C(O)=C1C2=O` [Minocycline], the “Averaged Max. Response (%)” value in [1] was determined as 32.59%.

For the compound `O=c1c(O)c(-c2ccc(O)cc2O)oc2cc(O)cc(O)c12` [Morin], the “Averaged Max. Response (%)” value in assay [1] was 44.94%.

For the compound `O=C(Nc1ccc(C(=O)Nc2ccc(C(=O)Nc3ccc(S(=O)(=O)O)c4cc(S(=O)(=O)O)cc(S(=O)(=O)O)c34)cc2)cc1)Nc1ccc(C(=O)Nc2ccc(C(=O)Nc3ccc(S(=O)(=O)O)c4cc(S(=O)(=O)O)cc(S(=O)(=O)O)c34)cc2)cc1` [NF-279], the IC50 in assay [2] was above 29 µM.

As to `CN(C)[C@@H]1C(O)=C(C(N)=O)C(=O)[C@@]2(O)C(O)=C3C(=O)c4c(O)cccc4[C@@](C)(O)[C@H]3[C@H](O)[C@@H]12` [Oxytetracyline], in assay [2], the concentration for half-maximal inhibition (IC50) was above 14.5 µM.

`O=C1C(=NNc2ccc(S(=O)(=O)O)cc2)C(c2ccc([N+](=O)[O-])cc2)=NN1c1ccccc1` [PHPS1, 4-[2-[1,5-dihydro-3-(4-nitrophenyl)-5-oxo-1-phenyl-4H-pyrazol-4-ylidene]hydrazinyl]-benzenesulfonic acid]: the Ki in assay [11] was 1000 nM. Moreover, it took 17600 nM to reach half-maximal inhibition in assay [1] (IC50).

Consider `Cc1nc(N=Nc2cc(S(=O)(=O)O)c3cc([N+](=O)[O-])cc(S(=O)(=O)O)c3c2)c(COP(=O)(O)O)c(C=O)c1O` [PPNDS], for which the IC50 in assay [2] was above 29 µM.

As to `Nc1c(S(=O)(=O)O)cc(Nc2ccc(Nc3nc(Cl)nc(Nc4cccc(S(=O)(=O)O)c4)n3)c(S(=O)(=O)O)c2)c2c1C(=O)c1ccccc1C2=O` [Reactive Blue 2], in assay [1], the “Averaged Max. Response (%)” value is recorded as 58.99%.

Regarding `CN(C)[C@@H]1C(O)=C(C(N)=O)C(=O)[C@@]2(O)C(O)=C3C(=O)c4c(O)cccc4[C@@](C)(O)[C@H]3C[C@@H]12` [Tetracycline], in assay [3], the inhibition constant (Ki) turned out to be 199 ± 20 µM. Further, the half-maximal inhibitory concentration (IC50) in assay [2] was above 14.5 µM; in assay [1], 1900 nM.
